# CAL PDZ FP-1: blocks peptide binding to human CAL PDZ domain; actives 0.02% (n = 330,000); purified CAL PDZ, TMR-peptide fluorescence polarization, 1 h; Q9HD26; inhibition, % at 20 µM;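 active = highest replicate inhibition of at least 40%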;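 also: plate controls were DMSO neutral control wells for no effect and unlabeled competitor peptide control wells for full effect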
#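 Test system: purified CerCALP PDZ construct; Compound dosing: one concentration, 20 µM compound; Also added: TMR-labelled reporter peptide T*-PRC34 bound in PDZ groove; Read-out: inhibition from polarization loss; Controls: unlabelled peptide and DMSO controls; Signal: FP readout, S and P plane fluorescence; Incubation: 1 h at RT.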
# CFTR F508del cor: CFTR F508del correction in bronchial cells | CFBE cells, YFP halide quenching; stimulated with forskolin plus potentiator P3; % fluorescence drop versus neutral controls | activity (quench increase), % at 7.58 µM | actives 0.36% (n = 350,000);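 active = mean added fluorescence quench of at least 8% versus neutral control, with both replicates also reaching 8%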;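 also: cells transiently co-express mutant CFTR-F508del with the halide-sensitive YFP; corrector assay measuring rescue of mutant channel to the surface after 24 h compound exposure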
# PGC1a acetyl inh: lowers PGC1a acetylation signal in U2OS cells. AlphaScreen anti-acetyl-lysine; with virally co-expressed GCN5 acetyltransferase. inhibition, % at 15.6 µM. actives 0.17% (n = 350,000);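 active = every replicate shows inhibition of at least 40%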;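 also: 0% = neutral control wells and 100% = positive control wells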
# ARNT-TACC3 inh: disruptors of human ARNT/TACC3 interaction; actives 0.66% (n = 390,000); Q9Y6A5; AlphaScreen His-ARNT PAS-B/GST-TACC3 binding, luminescence; TACC3 fragment carries E629A point mutation; inhibition, % at 9.99 µM;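 active = mean inhibition of replicates at least 50% and at least half of replicates each reaching 50%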;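 also: 0% = complete ARNT plus TACC3 wells and 100% = ARNT alone without TACC3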
# CAL PDZ FP-2: blocks peptide binding to the human CAL PDZ domain. purified CAL PDZ, TMR-peptide fluorescence polarization, 1 h. inhibition, % at 24.9 µM. actives 0.92% (n = 300,000). AID 602252;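 active = mean inhibition of at least 30% with at least half of replicates also reaching 30%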;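 also: 0% = DMSO neutral control and 100% = excess unlabeled competitor peptide PRC23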
# miR-122 sensor: miR-122 inhibition in Huh7 cells | Huh7 miR-122 Renilla luciferase sensor, 48 h; neutral wells = 0, positive control = 100 | actives 0.3% (n = 340,000) | AID 602342 | activation (reporter increase), % at 12.5 µM;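 active = mean replicate activation score at least 90 and every replicate individually at or above 90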;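 also: higher luciferase means less miR-122 activity so hits act as miR-122 inhibitors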
# * hit, by the source's call; nt = no result shown; [ ] = remark or other dose. Sampled rows, rich in hits. Any-hit rate of the full collection: about 1.7%.
SMILES,CAL PDZ FP-1,CFTR F508del cor,PGC1a acetyl inh,ARNT-TACC3 inh,CAL PDZ FP-2,miR-122 sensor
Cc1cc(OCC(=O)Nc2nnc(C3CC3)s2)ccc1C(C)C,0,-3,nt,0,45*,nt
CC1(C)CC(=O)N(c2ccc(Cl)cc2Cl)C(=O)C1,1,-1,nt,-5,61*,-6
O=C(CN1C(=O)CSC1=O)N1CCc2ccccc2C1,-2,nt,-8,30*,0,-6
C=CCn1c(O)c(/C=C2\C=NN=C2c2ccccc2)sc1=S,-1,-1,nt,1,52*,nt
CCN1[C@H](C(=O)N2CCCCC2)[C@@H](CO)[C@@H]2Cn3c(ccc(-c4cccc(F)c4)c3=O)[C@@H]21,nt,nt,nt,-2,nt,nt
Cc1ccccc1Nc1c(-c2cccnc2)nc2ccccn12,0,-1,-4,nt,-5,10
COCCNC(=O)C[C@H]1CC[C@@H](NC(=O)NC2CCCCC2)[C@H](CO)O1,nt,-3,9,-4,nt,nt
Nc1nc(-c2ccccn2)nc(N)c1Cc1c(F)cccc1Cl,-1,-1,16,nt,-4,-3
Cc1ccc(S(=O)(=O)CCc2nnc(NC(=O)CCl)s2)cc1C,-1,1,3,1,46*,nt
CO[C@@H](CN(C)S(=O)(=O)c1ccc(C)cc1)[C@H](C)CN([C@H](C)CO)S(=O)(=O)c1cccc(Cl)c1,nt,15*,2,-6,nt,nt
COc1ccccc1N1CCN(C2CCCN(C(=O)c3cc(C4CC4)on3)C2)CC1 (stereo unspecified),1,-3,7,0,128*,-3
CC1=C/C(=C(/c2cc(C)c(O)c(Br)c2)c2ccccc2S(=O)(=O)O)C=C(Br)C1=O,1,3,nt,49*,-6,nt
Cc1ccc(NS(=O)(=O)c2cccc(C(=O)NC3CCN(Cc4ccccc4)CC3)c2)cc1,-1,0,nt,1,89*,nt
CCCc1cc(=O)oc2c3c(cc(OCC(=O)N4CCC[C@H]4C(=O)O)c12)OC(C)(C)CC3,0,-2,4,6,43*,-1
COCCNC(=O)C[C@@H]1CC[C@H]2[C@@H](COC[C@H](O)CN2C(=O)Nc2ccccc2OC)O1,nt,-1,0,-3,nt,8[16.7 µM]
CCCNS(=O)(=O)c1ccc(OC)c(Cl)c1Cl,0,nt,-2,4,-7,33
COc1cccc(C(=O)Nc2ccc(C(=O)O)cc2)c1,-1,nt,11,13,0,113*
COCC(=O)N(C)C[C@H]1Oc2cc(C#CC(C)(C)O)ccc2S(=O)(=O)N([C@@H](C)CO)C[C@@H]1C,nt,-2,-5,-11,nt,nt
Cc1cccc(N2CCN(S(=O)(=O)c3cc(-c4cc(C)no4)ccc3C)CC2C)c1 (stereo unspecified),-2,11*,nt,-3,-5,nt
O=S(=O)(c1ccc(NC(=S)NN=Cc2ccccc2O)cc1)N1CCCCC1,-1,-1,9,46*,-4,20
O=C(COC(=O)CNC(=O)c1ccccc1Cl)NC1CC1,1,2,-1,-10,39*,-8
CC(=O)Nc1nonc1NC(C)=O,1,nt,-4,2,-3,-2
C[C@@H]1CN([C@@H](C)CO)C(=O)c2cc(NC(=O)Nc3ccc(F)cc3)ccc2O[C@@H]1CN(C)Cc1ccc(C(=O)O)cc1,nt,-2,5,-12,nt,1[16.7 µM]
COc1cc(OC)cc(C(=O)NC(=S)Nc2ccc3oc(=O)ccc3c2)c1,-2,9.6*,2,-30,-2,-4
CCc1nnc(NC(=O)CSc2nc(-c3ccc(OC)cc3)ns2)s1,0,nt,-5,-3,51*,-1
SMILES,CAL PDZ FP-1,CFTR F508del cor,PGC1a acetyl inh,ARNT-TACC3 inh,CAL PDZ FP-2,miR-122 sensor
O=C(Cc1ccccn1)N[C@@H]1CC[C@@H](CCn2cc(-c3cccnc3)nn2)O[C@H]1CO,nt,3,-7,-9,nt,nt
COCC#Cc1ccc2c(c1)O[C@H](CN(C)S(=O)(=O)c1ccc(OC)cc1)[C@@H](C)CN([C@H](C)CO)S2(=O)=O,nt,-2,-12,-3,nt,48[16.7 µM]
Cc1csc2sc(-c3ccnc(SCC(=O)NCc4ccccc4)n3)c(C)c12,-3,16*,-6,-4,1,4
Cc1sc2ncnc(N3CCC(C(=O)NNC(=O)COc4ccccc4Cl)CC3)c2c1C,-2,0,1,4,nt,-17
O=C(C[C@@H]1CC[C@@H]2[C@H](COC[C@@H](O)CN2Cc2cccc(-c3ccncc3)c2)O1)N1CCN(c2ccccc2)CC1,nt,0,-13,17,nt,-10[16.7 µM]
CC(=O)c1ccc(NS(=O)(=O)c2c(C)cc(C)cc2C)cc1,-1,0,-18,nt,-3,152*
CC(C)C[C@@H]1NC(=O)[C@H]2C[C@@H](C(=O)NCCCCCN)[C@@H](c3cccc(OCCO)c3)N2C1=O,nt,-1,-8,nt,nt,nt
c1cn(CCCNC2=NCCCCC2)cn1,nt,nt,-9,97*,-11,-3
Brc1ccc(-c2cn3c(n2)CCc2ccc4cccnc4c2-3)cc1,-1,nt,-13,47*,1,10
Cc1ccc(CC(=O)N(Cc2ccccc2)c2ccccn2)cc1,-3,1,-17,-5,-5,118*
CC(C)(C)OC(=O)N1CCC(NC(=O)c2nc[nH]c2C(=O)NC2CCN(C(=O)OC(C)(C)C)CC2)CC1,0,-1,-1,7,-2,0
COc1cc([N+](=O)[O-])cc(/C=N/NC(=O)Cn2cncn2)c1O,0,-2,-2,61*,48*,-18
CCNC(=O)C[C@@H]1CC[C@H]2[C@@H](COc3ccc(NC(=O)c4cccs4)cc3C(=O)N2C)O1,nt,-2,6,9,nt,-2[16.7 µM]
O=C(NCC1CCCO1)C(c1cccs1)N(Cc1cccs1)C(=O)Cn1nnc(-c2cccs2)n1 (stereo unspecified),nt,nt,-7,3,-2,116*
FC(F)Sc1ccc(NC(=S)NCC2CCCCC2)cc1,-2,1,-10,3,1,nt
COc1cc(/C=N/NC(=O)c2cccc(NC(=O)c3ccccc3C)c2)ccc1O,0,1,nt,13,nt,nt
Cc1cc2c(s1)Nc1ccccc1N=C2N1CCN(C)CC1,0,9.4*,20,7,-5,5
N#Cc1nc(Nc2cc(F)cc(F)c2)c2ncn(CC(F)F)c2n1,-1,1,nt,-2,-6,nt
CC(=O)N1[C@@H]2c3ccc(-c4ccccc4)c(=O)n3C[C@H]1[C@H](CO)[C@H]2C(=O)NCC1CC1,nt,-2,8,-3,nt,-4[16.7 µM]
COCc1[nH][nH]c(=O)c1C=Nc1ccccc1,-3,nt,6,nt,1,1
COc1cc(CN2CCNC(=O)C2CC(=O)N(C)CCC2CCOCC2)cc(OC)c1 (stereo unspecified),0,-1,6,8,-5,0

# High-throughput results deposited in PubChem BioAssay by Broad Institute.
